Bioassay records: PubChem, several laboratories
Hits are enriched below; roughly 2.1% of the tested compounds scored in any of these assays.
Hck-Nef inh: inhibitors of human Hck kinase activated by Nef | inhibition, % at 20 µM | Recombinant Hck-YEEI plus Nef, Z-Lyte FRET kinase assay | actives 0.68% (n = 220,000) | AID 463187 | P08631;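 active means Hck-Nef kinase inhibition above about 50%, limit read from the data; inactive means inhibition below that limit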;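 further: 0% = DMSO with Hck plus Nef and 100% = Hck alone without Nef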
Target sequence (P08631 whole entry, looked up): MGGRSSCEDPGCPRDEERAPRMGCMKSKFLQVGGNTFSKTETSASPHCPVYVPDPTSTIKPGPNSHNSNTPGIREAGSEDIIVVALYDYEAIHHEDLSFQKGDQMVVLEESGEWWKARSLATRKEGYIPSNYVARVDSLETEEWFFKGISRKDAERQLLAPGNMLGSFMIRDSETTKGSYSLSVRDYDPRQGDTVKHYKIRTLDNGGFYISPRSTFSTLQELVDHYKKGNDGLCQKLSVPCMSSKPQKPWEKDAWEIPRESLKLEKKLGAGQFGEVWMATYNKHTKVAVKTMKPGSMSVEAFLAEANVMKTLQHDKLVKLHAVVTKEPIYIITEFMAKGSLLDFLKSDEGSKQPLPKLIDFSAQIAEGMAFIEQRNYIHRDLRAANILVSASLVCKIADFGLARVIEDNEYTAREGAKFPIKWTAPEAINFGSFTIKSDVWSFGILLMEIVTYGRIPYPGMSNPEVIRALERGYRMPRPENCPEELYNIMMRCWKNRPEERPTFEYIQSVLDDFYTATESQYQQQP
Tb hexokinase: blocks Trypanosoma brucei hexokinase 1 activity; recombinant TbHK1, G6PDH-coupled NADH A340; inhibition, % at 10 µM; actives 0.11% (n = 220,000);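 active means inhibition of 50% or more in the single-dose primary screen; inactive means inhibition below 50%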
Runt-CBFb FRET: blocks binding of human RUNX1 Runt domain to CBFb; inhibition, % at 20 µM; Cerulean-Runt/Venus-CBFb FRET ratio 530/480, 1 h; actives 0.46% (n = 220,000); Q01196+Q13951;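 active means inhibition over about 50% at 20 µM in the single-dose screen, limit read from the data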;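 further: 0% = DMSO wells and 100% = excess unlabeled CBFb competitor control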
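Doses: 20 µM compound in 1% DMSO | Material: Cerulean-labeled Runt domain protein | Amount: Each fluorescent fusion protein 100 nM | Schedule: Two 1 h room-temperature incubations shielded from light | Measured by: FRET fluorescence | Evaluation: Loss of energy transfer signal | Controls: Unlabeled CBFb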
Runt-SMMHC FRET: inhibitors of human RUNX1 Runt domain binding to CBFb-SMMHC | Q01196+Q13951 | actives 0.74% (n = 220,000) | Cerulean-Runt/Venus-CBFb-SMMHC FRET ratio 530/480, 1 h | inhibition, % at 20 µM | AID 1434;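 active means mean inhibition across duplicate retests at 20 µM reaching about 50%, limit read from the data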;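 further: 0% = DMSO wells and 100% = wells with excess untagged CBFb-SMMHC; inhibitors lower the FRET ratio by blocking Runt binding to CBFb-SMMHC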
p97 ATPase inh: inhibitors of human p97 ATPase | P55072 | recombinant p97 ATPase, Kinase-Glo ATP luminescence, 3 h | actives 0.42% (n = 220,000) | inhibition, % at 8 µM; in the data active means inhibition above about 15%;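 further: 0% = DMSO vehicle and 100% = wells lacking enzyme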
RanGTP-Imp inh: inhibitors of RanGTP-importin-beta interaction, primary screen, biochemical, FRET, CFP-Ran, YFP-importin-beta, homogeneous; cell-free CFP-Ran/YFP-importin-beta FRET ratio; inhibition, % (concentration not given with the values); actives 1.1% (n = 300,000);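 active means more than half of the replicate wells show a fall in the fluorescence ratio signal beyond about 16%, limit read from the data, passing the limit was not always enough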;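 further: 0% = DMSO wells and 100% = Ran loaded with GDP instead of GTP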
YIC FRET counter: counter-screen: alters YIC FRET probe signal; shares compounds with RanGTP-Imp inh; Purified YIC probe, intramolecular FRET ratio YFP/CFP; IC50, µM; AID 435026; actives 40% (n = 1,000);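 active means fitted half-maximal inhibitory concentration no more than tenfold above the top dose tested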
Numbers without * were called inactive; . = not tested or not shown.

SMILES	Hck-Nef inh	Tb hexokinase	Runt-CBFb FRET	Runt-SMMHC FRET	p97 ATPase inh	RanGTP-Imp inh	YIC FRET counter
COc1ccc2cc(CCN3C(=O)c4ccccc4C3=O)c(=O)[nH]c2c1	-4	0	-1	-1	5	20*	>50
CCc1ccc(C(=O)CSc2ncn[nH]2)cc1	1	16	1	-3	0	18*	>50
CCOC(=O)c1sc(=NC(=O)c2ccco2)n(C)c1C	21	-38	2	-1	2	.	.
CC(=O)c1cccc(N(CC(=O)NC2CCCC2)C(=O)c2csnn2)c1	.	.	.	.	.	-2	.
COc1ccc(C(CNc2ccc(C(F)(F)F)cn2)N(C)C)cc1OC (configuration not stated)	.	.	.	.	.	5	.
CC12OC1C1(O)CCCC1=CC2=O (configuration not stated)	.	.	.	.	.	20*	>50
O=C(Oc1ccc2c3c(c(=O)oc2c1)CCCC3)c1ccco1	32	-14	130*	166*	7	17*	20*
COCC(=O)Nc1nnc(COc2ccc(Cl)cc2)s1	5	4	0	-4	2	26*	>50
COc1ccc(NC(=O)C2C3C=CC4(O3)C2C(=O)N(CCCN2CCCC(C)C2)C4C(=O)NC2CCCCC2)cc1 (configuration not stated)	.	.	.	.	.	-1	.
Cc1cc2c(c(=O)n1C1CC1)C(c1cccc(Cl)c1)C(C#N)=C(N)O2 (configuration not stated)	0	-5	6	3	6	20*	>50
c1ccc(-n2nnnc2-c2cnc(-c3cccnc3)nc2-c2cccs2)cc1	-5	-7	-3	-2	2	17*	>50
Cc1ccc(N(C(=O)c2csnn2)C(C(=O)NC2CCCCC2)c2cccnc2)c(C)c1 (configuration not stated)	.	.	.	.	.	-1	.
COCCCn1c(C(=O)N2CC(C)OC(C)C2)cc2c(=O)n3cccc(C)c3nc21 (configuration not stated)	.	.	.	.	.	2	.
Cc1cc(C)c(S(=O)(=O)N(C)CC(N)=O)c(C)c1	0	0	-2	-6	3	17*	>50
COc1ccccc1CNC(=O)c1sccc1-c1ccccc1	.	.	.	.	.	0	.
O=C(O)/C=C/C(=O)Nc1ccc2c(c1)NC(=O)CO2	29	-4	30	15	3	34*	>50
Cc1cc(Cl)ccc1C(=O)C1CCCN(C(=O)CN2CCOC2=O)C1 (configuration not stated)	.	.	.	.	.	3	.
COc1ccc(NC(=O)CSCC(=O)Nc2sccc2C#N)cc1	.	.	.	.	.	-3	.
Nc1nc(N2CCN(c3ccc(F)cc3)CC2)n[nH]1	10	1	-1	2	1	3	.
O=C(NCCCN1CCOCC1)C(=O)NCC1CCCO1 (configuration not stated)	1	31	1	2	6	-1	.
CC(=O)NS(=O)(=O)c1ccc(NC(=O)c2oc3c(Cl)cccc3c2C)cc1	-1	-6	0	-1	0	5	.
CC(C)CCNC(=O)C(c1ccco1)N(Cc1ccc(F)cc1)C(=O)c1snc(C(N)=O)c1N (configuration not stated)	6	-6	-2	0	2	29*	>50
CC(C)C(NC(=O)c1cccs1)C(=O)NC1CCCCC1 (configuration not stated)	.	.	.	.	.	2	.
O=C(/C=C/c1cccs1)Nc1ccc([N+](=O)[O-])cc1	0	-15	-6	0	-2	19*	>50
Cc1c2ccccc2nc2ccccc12	.	.	.	.	.	4	.
SMILES	Hck-Nef inh	Tb hexokinase	Runt-CBFb FRET	Runt-SMMHC FRET	p97 ATPase inh	RanGTP-Imp inh	YIC FRET counter
NS(=O)(=O)c1ccc(CCNC(=O)C(=O)c2cn(CC(=O)N3CCOCC3)c3ccccc23)cc1	.	.	.	.	.	-3	.
Cc1ccc(S(=O)(=O)NCCC(=O)OCc2ccc([N+](=O)[O-])cc2)cc1C	.	.	.	.	.	3	.
Cc1cccc2cc(C#N)c(NCCNC(=S)NCCCN3CCOCC3)nc12	15	-3	40	64*	6	19*	48*
CC(C)[C@H]1COC(NC2=N[C@@H](C(C)C)CO2)=N1	.	.	.	.	.	-1	.
CC1(C)CC(=O)C/C(=N\NC(=O)Cc2ccccc2)C1	-2	3	3	1	8	26*	>50
COc1cc(CNCc2cc(OC)c(OC)c(OC)c2)cc(OC)c1	.	.	.	.	.	4	.
Cc1ccc2cc(C#N)c(N3CCCN(C(=O)C4CCCO4)CC3)nc2c1 (configuration not stated)	12	3	4	2	0	18*	26*
Cc1cccc(C(=O)Nc2cccc(C(=O)Nc3cc(C)ccn3)c2)c1	.	.	.	.	.	-1	.
Cc1cc(C(=O)O)cc(S(=O)(=O)Nc2ccccc2C(=O)NC(C)c2ccccc2)c1C (configuration not stated)	.	.	.	.	.	1	.
COC(=O)c1ccc2nc(NC(=O)C(C)(C)C)sc2c1	12	4	-2	0	-5	20*	>50
Cc1cccc(N2CCN(C(=O)C3COc4ccccc4O3)CC2)c1C (configuration not stated)	1	-8	1	-4	-1	26*	>50
Cc1c(OCC(=O)NCc2ccncc2)ccc2c3c(c(=O)oc12)CCC3	.	.	.	.	.	17*	>50
O=Cc1ccc(N2Cc3ccccc3C2)cc1	.	.	.	.	.	18*	>50
CCN1CCc2c(sc(N)c2C#N)C1	9	-23	43	110*	2	34*	18*
CCC(C)c1ccc(OCC(=O)O)cc1 (configuration not stated)	13	5	3	-3	3	24*	>50
COc1cc(C(=S)N2CCOCC2)ccc1OC(=O)c1cc(OC)c(OC)c(OC)c1	.	.	.	.	.	3	.
O=C(c1ccc(Br)cc1)c1cc2ccc(O)cc2oc1=O	.	.	.	.	.	33*	20*
Oc1ccc2ccccc2c1/C=N/c1nccs1	-1	5	13	5	7	-4	.
COc1ccc(-n2c(C)cc(/C=C3/SC(=S)N(C)C3=O)c2C)cc1	3	-12	-7	-51	2	23*	>50
